ChEMBL document CHEMBL1123937, “(5Z)-7-(2,2-Dimethyl-4-phenyl-1,3-dioxan-cis-5-yl)heptenoi c acid: a specific thromboxane A2 receptor antagonist” (J Med Chem, 1987)
One block for each molecule: values may come before it.

Experiments:
[1] = target: Thromboxane A2 receptor (Oryctolagus cuniculus); test: Ability to inhibit U-46,619-induced contraction of isolated strips of rabbit thoracic aorta, which is the measure of thromboxane receptor antagonism; settings: read-out: pA2 (converted)
Cavia porcellus [2] = species on record: Cavia porcellus; test: Compound was tested for the concentration that inhibited the bronchoconstriction induced by U 46619 for a period exceeding 2 h.; format: functional
Cavia porcellus [3] = species on record: Cavia porcellus; test: Ability to antagonise the actions of crude SRSA on guinea pig ileum was determined; format: functional; settings: read-out: pA2 (converted)
[4] = target: thromboxane A2 (TxA2) receptor (Cavia porcellus, UniProt A0A286Y4I8); test: Ability to inhibit U-46,619-induced contraction of isolated strips of guinea pig tracheal chain, which is the measure of thromboxane receptor antagonism; format: functional; settings: read-out: pA2 (converted)
Cavia porcellus [5] = species on record: Cavia porcellus; test: Ability to inhibit relaxant effect of PGE-2 on guinea pig trachea was determined; format: functional; settings: read-out: pA2 (converted)
Cavia porcellus [6] = species on record: Cavia porcellus; test: Ability to inhibit the contractile effect of PGE-2 on guinea pig trachea; format: functional; settings: read-out: pA2 (converted)
Cavia porcellus [7] = species on record: Cavia porcellus; test: Inhibition of the response to PGE-2 in guinea pig ileum was determined; format: functional; settings: read-out: pA2 (converted)
Homo sapiens [8] = species on record: Homo sapiens; test: Compound was tested for the concentration in human platelet -rich plasma that did not modify PGI-2 inhibition of ADP- induced aggregation.; format: functional
Homo sapiens [9] = species on record: Homo sapiens; test: Ability to inhibit aggregate formation in human platelets induced by arachidonic acid.; format: functional
Homo sapiens [10] = species on record: Homo sapiens; test: Ability to inhibit aggregate formation in human platelets induced by collagen; format: functional
Oryctolagus cuniculus [11] = species on record: Oryctolagus cuniculus; test: Compound was tested for the antagonist serotonin- and norepinephrine-induced contractions of rabbit aorta.; format: functional
Procedure, shortened: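 Rabbit aortic strips contracted with serotonin or norepinephrine and tested in the presence of the antagonist at concentrations up to 2×10^-5 M.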

Oryctolagus cuniculus [12] = species on record: Oryctolagus cuniculus; test: Ability to inhibit the contractile effect of […] on rabbit aorta was determined; format: functional; settings: read-out: pA2 (converted)
Oryctolagus cuniculus [13] = species on record: Oryctolagus cuniculus; test: Ability to inhibit the contractile effect of PGE-2 on rabbit aorta was determined; format: functional; settings: read-out: pA2 (converted)
Rattus norvegicus [14] = species on record: Rattus norvegicus; test: Inhibition of the response to […] in rat colon was determined; format: functional; settings: read-out: pA2 (converted)
Thromboxane A2 receptor = target: T1, Thromboxane A2 receptor (Rattus norvegicus, UniProt P34978); test: Ability to inhibit U-46,619-induced contraction of isolated strips of rat aorta, which is the measure of thromboxane receptor antagonism; format: functional; settings: read-out: pA2 (converted)
T1 sequence (P34978 whole entry): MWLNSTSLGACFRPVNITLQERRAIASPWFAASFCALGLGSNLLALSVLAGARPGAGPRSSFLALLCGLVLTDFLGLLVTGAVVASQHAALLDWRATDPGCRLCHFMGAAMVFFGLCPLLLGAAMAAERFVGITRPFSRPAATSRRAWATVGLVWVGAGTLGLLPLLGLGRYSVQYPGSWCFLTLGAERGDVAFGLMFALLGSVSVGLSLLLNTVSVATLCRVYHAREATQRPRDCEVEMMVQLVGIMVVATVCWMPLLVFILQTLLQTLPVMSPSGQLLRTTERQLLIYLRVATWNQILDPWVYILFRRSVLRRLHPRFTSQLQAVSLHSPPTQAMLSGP

Rattus norvegicus [15] = species on record: Rattus norvegicus; test: Ability to inhibit norepinephrine -induced contraction of isolated strips of rat aorta, […]; format: functional; settings: read-out: pA2 (converted)
Rattus norvegicus [16] = species on record: Rattus norvegicus; test: Ability to inhibit the contractile effect of PGD-2 on rat aorta was determined; format: functional; settings: read-out: pA2 (converted)
Cavia porcellus [17] = species on record: Cavia porcellus; test: Ability to inhibit the contractile effect of PGF2-alpha on guinea pig trachea; settings: read-out: pA2 (converted)

Kb [1]: > 20 µM
Compound: CC1(C)OC[C@H](C/C=C\CCCC(=O)O)[C@@H](c2ccccc2)O1

Kb [4]: 0.263 µM | Kb (Thromboxane A2 receptor): 0.145 µM | Kb [1]: 0.501 µM
Compound: CC1(C)OC[C@@H](C/C=C\CCCC(=O)O)[C@@H](c2ccccc2)O1
Activity (Cavia porcellus [2]): 5 mg/kg | Kb (Cavia porcellus [3]): > 20 µM | Kb (Cavia porcellus [5]): > 20 µM | Kb (Cavia porcellus [6]): 10.5 µM | Kb (Cavia porcellus [7]): > 20 µM | Concentration (Homo sapiens [8]): 100 µM | KB (Homo sapiens [9]): 1.42e-05 | KB (Homo sapiens [10]): 9.12e-06 | Concentration (Oryctolagus cuniculus [11]): 20 µM | Kb (Oryctolagus cuniculus [12]): 1.62 µM | Kb (Oryctolagus cuniculus [13]): 6.76 µM | Kb (Rattus norvegicus [14]): > 20 µM | Kb (Rattus norvegicus [15]): > 20 µM | Kb (Rattus norvegicus [16]): 1.95 µM | Kb (Cavia porcellus [17]): 11.2 µM

Kb [1]: 0.501 µM
Compound: O=C(O)CCC/C=C\C[C@@H]1COCO[C@@H]1c1ccccc1

Kb [1]: > 20 µM
Compound: O=C(O)CCC/C=C\C[C@H]1COCO[C@@H]1c1ccccc1
